Measurements as given in PubChem BioAssay.
Calls of active or inactive are those of the source. Unless noted, no stated cut-off is given here; in the data, active means inhibition above about 30%; inactive means the rest.

What was measured:
[1] = Her2 expression decrease, cell viability multiplex – SKBR3 breast tumor cells, AlphaScreen, ATP viability, primary screen (AID 461;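 active means Her2 level under about 52% in both replicate screens, with viability over 70% of control, limit read from the data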;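 on Her2 level: lower value means less Her2 protein in the cells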;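 on viability: percent of carrier control wells set as 100% viability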); conditions: SKBR3 Her2 protein level, 18-24 h, measured here: SKBR3 viability, ATP luminescence, at 10 µM
[2] = target: Receptor tyrosine-protein kinase erbB-2 (Homo sapiens) (UniProt P04626); experiment: as above; conditions: 18-24 h, at 10 µM, stronger effect = lower value
Sequence of Receptor tyrosine-protein kinase erbB-2 (Homo sapiens) (P04626 whole entry, looked up): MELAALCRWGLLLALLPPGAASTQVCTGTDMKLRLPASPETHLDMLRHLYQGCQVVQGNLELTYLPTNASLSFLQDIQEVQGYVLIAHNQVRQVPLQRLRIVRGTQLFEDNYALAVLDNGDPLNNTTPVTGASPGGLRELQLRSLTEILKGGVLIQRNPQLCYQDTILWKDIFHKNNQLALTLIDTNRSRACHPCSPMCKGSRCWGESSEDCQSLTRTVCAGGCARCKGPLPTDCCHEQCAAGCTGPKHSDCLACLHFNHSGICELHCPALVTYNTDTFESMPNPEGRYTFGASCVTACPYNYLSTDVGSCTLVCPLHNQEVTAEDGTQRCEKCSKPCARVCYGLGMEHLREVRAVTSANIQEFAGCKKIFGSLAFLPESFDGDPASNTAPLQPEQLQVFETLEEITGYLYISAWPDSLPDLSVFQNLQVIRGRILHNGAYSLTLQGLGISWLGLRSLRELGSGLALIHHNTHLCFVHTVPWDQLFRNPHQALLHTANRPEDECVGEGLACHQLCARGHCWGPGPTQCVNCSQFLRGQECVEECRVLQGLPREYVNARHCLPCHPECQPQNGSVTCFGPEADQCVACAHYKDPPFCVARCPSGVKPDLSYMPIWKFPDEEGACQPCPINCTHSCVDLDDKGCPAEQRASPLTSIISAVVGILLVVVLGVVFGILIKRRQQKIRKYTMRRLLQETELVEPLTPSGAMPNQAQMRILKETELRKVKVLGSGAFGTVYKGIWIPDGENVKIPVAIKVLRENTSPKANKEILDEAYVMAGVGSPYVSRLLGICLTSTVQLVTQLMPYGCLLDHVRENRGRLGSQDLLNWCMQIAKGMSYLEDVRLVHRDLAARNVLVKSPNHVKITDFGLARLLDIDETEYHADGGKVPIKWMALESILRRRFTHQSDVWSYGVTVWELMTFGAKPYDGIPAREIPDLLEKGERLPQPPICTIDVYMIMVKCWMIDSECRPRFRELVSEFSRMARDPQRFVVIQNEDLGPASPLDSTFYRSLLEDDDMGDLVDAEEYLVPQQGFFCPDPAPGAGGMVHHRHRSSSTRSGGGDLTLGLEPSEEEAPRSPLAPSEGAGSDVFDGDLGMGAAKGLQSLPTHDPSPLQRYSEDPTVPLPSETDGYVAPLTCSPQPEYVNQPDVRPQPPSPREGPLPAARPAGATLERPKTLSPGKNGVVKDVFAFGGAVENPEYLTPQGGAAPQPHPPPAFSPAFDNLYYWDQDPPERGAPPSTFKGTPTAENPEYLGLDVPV

[3] = reduced viability of SK-BR-3 breast cancer cells – cell-based, 24 h, human, pilot screen (AID 572;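 active means viability at or below 10% of carrier control in both of two separate runs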;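 further: compound exposure lasted between 18 and 24 h rather than exactly 24 h; 100% = carrier-treated control wells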); conditions: SK-BR-3 viability, CellTiter-Glo luminescence, at 10 µM, stronger effect = lower value
[4] = HUVEC growth inhibition – cell-based, human, primary screen (AID 575;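 active means viability at or below 30% in both replicate assays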;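 further: 100% = median of untreated cell wells with 0.1% DMSO on each plate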); conditions: HUVEC proliferation, CellTiter-Glo luminescence, 72 h; at 10 µM; stronger effect = lower value
Outline: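 System – primary HUVEC, no more than 12 passages · Medium – Low-serum (2% FBS) EBM, supplemented · Times – 72 h exposure, 37 °C, 5% CO2, 30 min RT equilibration · Measured by – luminescent ATP assay · Read-out – % viability relative to median vehicle-well signal on each plate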

[5] = H69AR cell proliferation blockers – human, duplicate replicates, primary screen (AID 580;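 active means viability at or under a set limit in both replicates, limit being median viability minus 3 SD, cut at about 48% in these data, passing the limit was not always enough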;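 further: 100% = mean luminescence of untreated wells and 0% = no signal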); conditions: H69AR lung tumor cells viability, ATP luminescence, 72 h; at 10 µM; stronger effect = lower value
[6] = MRP1 drug-resistance reversers in H69AR cells – cell-based, doxorubicin co-treatment, pilot screen (AID 601;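 active means viability loss from added drug above about 55%, and viability with drug at most 40%, in both replicates, limit read from the data, passing the limit was not always enough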); conditions: CellTiter-Glo, 72 h, at 10 µM; for differential viability (reversal): stronger effect = higher value
[7] = yeast transport mutant growth inhibition pilot in 384-well plates, post-Golgi transport modulator project (AID 636; in the data active means inhibition above about 31%); conditions: absorbance 615 nm, about 18 h, stronger effect = higher value
[8] = growth suppression of yeast trafficking mutant, preliminary HTS, modulators of trafficking downstream of Golgi apparatus project, 1536-format plate, OD 615 nm (AID 637); conditions: yeast transport mutant growth, absorbance 615 nm, 18 h; stronger effect = higher value
[9] = H69AR cells + 2 uM doxorubicin, measured here: viability with 2 uM doxorubicin, stronger effect = lower value
[10] = H69AR cells, compound alone cytotoxicity

Row | Structure (SMILES) | viability [1] [%] | Her2 level [2] | viability [3] | viability [4] | viability [5] | differential viability (reversal) ([6]; H69AR cells + 2 uM doxorubicin) | viability [6, 9] [%] | viability [6, 10] [%] | inhibition [7] | inhibition [8]
1 | CN(CC(=O)N1CCN(C2CCCCC2)CC1)S(=O)(=O)c1cccc2nsnc12 | 88 | 83% (inactive) | 88% (inactive) | 107% (inactive) | 97.2% (inactive) | 5.6% (inactive) | 91.5 | 97.2 | -4.53% (inactive) | 6.23% (inactive)
2 | O=S(=O)(Cc1ccccc1)N1CCN(Cc2ccccc2)CC1 | 84.5 | 109% (inactive) | 84.5% (inactive) | 87.3% (inactive) | 95.5% (inactive) | 15.5% (inactive) | 79.9 | 95.5 | -0.13% (inactive) | 0.95% (inactive)
3 | CC(=O)Nc1ccc(NC(=O)C(C)Oc2ccccc2F)cc1 (stereo not given) | 102 | 102% (inactive) | 102% (inactive) | 113% (inactive) | 103% (inactive) | 18.8% (inactive) | 84 | 103 | -5.97% (inactive) | -2.22% (inactive)
4 | O=C(CCCN1C(=O)c2ccccc2C1=O)N1CCC(c2ccccc2)C1 (stereo not given) | 110 | 108% (inactive) | 110% (inactive) | 114% (inactive) | 96.4% (inactive) | -1.44% (inactive) | 97.8 | 96.4 | -5% (inactive) | 0.33% (inactive)
5 | Cc1nc(C)c(C(=O)Nc2ccc(Oc3ccccc3)cc2)o1 | 94.5 | 82% (inactive) | 94.5% (inactive) | 66.4% (inactive) | 103% (inactive) | 23.8% (inactive) | 79.4 | 103 | -6.35% (inactive) | -6.5% (inactive)
6 | O=C(NC1CCCCC1)N(Cc1ccc(F)cc1)Cc1nc2ccccc2c(=O)[nH]1 | 98.5 | 80% (inactive) | 98.5% (inactive) | 78.2% (inactive) | 100% (inactive) | 7.63% (inactive) | 92.4 | 100 | -5.66% (inactive) | -1.83% (inactive)
7 | Cc1nnc(NC(=O)CSc2nnc(-c3ccc(S(=O)(=O)N4CCCC4)cc3)n2C)s1 | 93 | 88.5% (inactive) | 93% (inactive) | 104% (inactive) | 99% (inactive) | 6.45% (inactive) | 92.6 | 99 | -2.8% (inactive) | -2.1% (inactive)
8 | Cc1occc1C(=O)Nc1cccc2ccccc12 | 86 | 75.5% (inactive) | 86% (inactive) | 62.9% (inactive) | 73.2% (inactive) | -12.8% (inactive) | 86.1 | 73.2 | -1.84% (inactive) | 1.77% (inactive)
9 | CCCC(=O)Nc1ccc(OCC(=O)OC)cc1 | 99.5 | 78.5% (inactive) | 99.5% (inactive) | 89.9% (inactive) | 98.9% (inactive) | 5.34% (inactive) | 93.6 | 98.9 | -3.95% (inactive) | 0.79% (inactive)
10 | Cc1ccc2occ(CN3CCN(c4ccccc4)CC3)c(=O)c2c1 | 104 | 104% (inactive) | 104% (inactive) | 89% (inactive) | 87.5% (inactive) | -6.67% (inactive) | 94.2 | 87.5 | -1.04% (inactive) | -3.77% (inactive)
11 | Cc1ccc(S(=O)(=O)CCC(=O)Nc2ccc3c(c2)OCO3)cc1 | 96.5 | 84.5% (inactive) | 96.5% (inactive) | 92.5% (inactive) | 81.3% (inactive) | -10.8% (inactive) | 92.1 | 81.3 | 0.95% (inactive) | -2.22% (inactive)
12 | CC(C)(C)n1nnnc1C(c1cccs1)N1CCN(Cc2ccccc2)CC1 (stereo not given) | 90 | 98.5% (inactive) | 90% (inactive) | 86% (inactive) | 84.3% (inactive) | 0.73% (inactive) | 83.6 | 84.3 | -4.16% (inactive) | -2.86% (inactive)
13 | COc1ccc(OC)c2[nH]c(=O)c(CCNC(=O)CC(C)C)cc12 | 111 | 104% (inactive) | 111% (inactive) | 106% (inactive) | 100% (inactive) | 4.93% (inactive) | 95.2 | 100 | -8.77% (inactive) | -4.44% (inactive)
14 | Cc1ccc(C2CC(c3cccc(Br)c3)Nc3nnnn32)cc1 (stereo not given) | 92.5 | 79.5% (inactive) | 92.5% (inactive) | 56.7% (inactive) | 91.7% (inactive) | 6.65% (inactive) | 85 | 91.7 | -2.11% (inactive) | 0.16% (inactive)
15 | Cc1cc2c(cc(C(=O)OCC(=O)NCc3cccs3)n2C(C)C)o1 | 83 | 63.5% (inactive) | 83% (inactive) | 37.3% (inactive) | 21.7% (active) | -30.4% (inactive) | 52.1 | 21.7 | -6% (inactive) | 5.9% (inactive)
16 | CCOC(=O)CN1C2=NCCN2c2ccccc21 | 89.5 | 82% (inactive) | 89.5% (inactive) | 96.1% (inactive) | 99% (inactive) | 10.9% (inactive) | 88.1 | 99 | -2.63% (inactive) | -4% (inactive)
17 | CCCCN(CC)S(=O)(=O)N1CCC(C(=O)NCc2ccc(F)cc2)CC1 | 97 | 113% (inactive) | 97% (inactive) | 109% (inactive) | 101% (inactive) | 0.67% (inactive) | 101 | 101 | -4.34% (inactive) | 2.62% (inactive)
18 | O=C(O)C1CCCN1c1ncnc2c1oc1ccccc12 (stereo not given) | 101 | 92% (inactive) | 101% (inactive) | 81% (inactive) | 92.3% (inactive) | -7.12% (inactive) | 99.4 | 92.3 | -0.4% (inactive) | -7.1% (inactive)
19 | COc1ccc(CCNC(=O)c2cc(C(C)C)on2)cc1OC | 95.5 | 101% (inactive) | 95.5% (inactive) | 96.6% (inactive) | 93.2% (inactive) | 9.6% (inactive) | 83.6 | 93.2 | 0.51% (inactive) | -0.67% (inactive)
20 | O=C(CSc1nnc(-c2cccs2)o1)NCC1CN(Cc2ccccc2)CCO1 (stereo not given) | 99.5 | 90.5% (inactive) | 99.5% (inactive) | 106% (inactive) | 85.1% (inactive) | -13.7% (inactive) | 98.8 | 85.1 | -1.69% (inactive) | -1.9% (inactive)
21 | CCOc1ccc(OCC)c(NC(=O)C2CCN(S(=O)(=O)c3cnc[nH]3)CC2)c1 | 95.5 | 99% (inactive) | 95.5% (inactive) | 96.2% (inactive) | 111% (inactive) | 11.1% (inactive) | 100 | 111 | -2.37% (inactive) | -2.74% (inactive)
22 | CCCCC(=O)Nc1c(O)c2ccccc2[nH]c1=O | 95.5 | 107% (inactive) | 95.5% (inactive) | 108% (inactive) | 98.3% (inactive) | -2.29% (inactive) | 101 | 98.3 | -6.93% (inactive) | -8.69% (inactive)
23 | CCCCOC(=O)CSc1nc2c(cc1C#N)C(=O)CC(C)(C)C2 | 87 | 86% (inactive) | 87% (inactive) | 91.2% (inactive) | 78.8% (inactive) | -10.6% (inactive) | 89.4 | 78.8 | -5.13% (inactive) | -2.73% (inactive)
24 | CCNCc1cc2cc(C)ccc2[nH]c1=O | 106 | 99% (inactive) | 106% (inactive) | 80.6% (inactive) | 82.7% (inactive) | -7.93% (inactive) | 90.6 | 82.7 | -8.78% (inactive) | -7% (inactive)
25 | Cc1ccc(S(=O)(=O)C2(C(=O)N3CCCCCC3)CC2)cc1 | 96.5 | 83% (inactive) | 96.5% (inactive) | 93.8% (inactive) | 107% (inactive) | 1.4% (inactive) | 105 | 107 | -2.73% (inactive) | -0.95% (inactive)
26 | COc1ccc2ccccc2c1CN1CCCC(CO)C1 (stereo not given) | 92.5 | 85.5% (inactive) | 92.5% (inactive) | 92.9% (inactive) | 82% (inactive) | 1.51% (inactive) | 80.5 | 82 | -1.82% (inactive) | 0.82% (inactive)
27 | COc1ccccc1C(O)P(=O)(OC(C)C)c1ccc(N(C)C)cc1 (stereo not given) | 101 | 120% (inactive) | 101% (inactive) | 104% (inactive) | 98.1% (inactive) | 11.6% (inactive) | 86.5 | 98.1 | -6.53% (inactive) | -5% (inactive)
28 | CCn1cc(C(=O)N2CCN(C(=O)c3ccco3)CC2)c2cc(OC)c(OC)cc2c1=O | 95 | 84% (inactive) | 95% (inactive) | 91.3% (inactive) | 98.1% (inactive) | 0.175% (inactive) | 97.9 | 98.1 | -4.61% (inactive) | -2.36% (inactive)
29 | O=C(CSc1ncnc2ccccc12)N1CCN(c2ccccc2)CC1 | 102 | 92.5% (inactive) | 102% (inactive) | 94.1% (inactive) | 82.7% (inactive) | 4.57% (inactive) | 78.1 | 82.7 | -1.05% (inactive) | -8.73% (inactive)
